From ChEMBL document CHEMBL1151255, “Cyclic peptides from a Ruegeria strain of bacteria associated with the sponge Suberites domuncula” (2004)
≈ marks a conversion by molar mass, not a printed value. Calls of active or inactive are those of the source. No cut-off for these calls is given here. Where a SMILES comes first, the peptide text is derived from it.

Legend:
Bacillus spizizenii = test: Antimicrobial activity against Bacillus subtilis subsp. spizizenii; type: functional
Outline: (§1)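 MIC by twofold serial dilution in duplicate, top concentration 50 μg/mL. Test strains were B. subtilis subsp. spizizenii DSM 347, E. coli DSM 498 and S. cerevisiae DSM 70449. Growth was scored after 48 h at each strain's optimal growth temperature. Gentamycin and nystatin served as controls.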

Saccharomyces cerevisiae = test: Antimicrobial activity against Saccharomyces cerevisiae; type: functional, organism-based; outline: as §1
Escherichia coli = test: Antimicrobial activity against Escherichia coli; type: functional, organism-based; outline: as §1

Row | Compound | Activity (Bacillus spizizenii) | Activity (Saccharomyces cerevisiae) | Activity (Escherichia coli) | MIC (Bacillus spizizenii)
1 | C[C@@H]1NC(=O)[C@@H]2C[C@@H](O)CN2C1=O | inactive | inactive | inactive | 
2 | O=C(O)CC[C@@H]1NC(=O)[C@@H]2CCCN2C(=O)[C@H](CO)NC(=O)CNC1=O (cyclo(EGSP)) |  | inactive | inactive | 25 µg/mL (≈ 67.5 µM)
3 | O=C1CCCNC(=O)CN1 | inactive | inactive | inactive | 
4 | O=C1NCC(=O)N2CCC[C@@H]12 | inactive | inactive | inactive | 
5 | C[C@@H]1NC(=O)[C@H]2C[C@@H](O)CN2C1=O | inactive | inactive | inactive | 
6 | O=C(O)CC[C@@H]1NC(=O)[C@@H]2CCCN2C(=O)[C@H](CCC(=O)O)NC(=O)[C@@H]2CCCN2C1=O (cyclo(EPEP)) | inactive | inactive | inactive | 
7 | O=C(O)CC[C@@H]1NC(=O)[C@@H]2CCCN2C(=O)CNC1=O (cyclo(Glu-Gly-Pro)) |  | inactive | inactive | 50 µg/mL (≈ 177 µM)
8 | O=C1[C@@H]2C[C@@H](O)CN2C(=O)[C@@H]2CCCN12 | inactive | inactive | inactive | 
